ChEMBL document CHEMBL2412955, “Synthesis and antibacterial activities of N-substituted-glycinyl 1H-1,2,3-triazolyl oxazolidinones” (2013)
≈ marks a conversion by molar mass, not a printed value.

Key:
Format in all cases: functional
[1] = test system: Enterococcus; test: Antibacterial activity against vancomycin-resistant Enterococcus after 18 hrs by NCCLS agar dilution method
Procedure, shortened: (§1)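 Clinical isolates were tested by agar dilution on Mueller-Hinton agar with drug dilutions from 0.12 to 64 µg/ml. Test compounds were dissolved in 80% DMSO in water. Final inoculum was 10^7 CFU/ml, incubated at 35 °C for 18 h. MIC was the lowest concentration inhibiting visible growth.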

[2] = test system: Moraxella catarrhalis; test: Antibacterial activity against Moraxella catarrhalis clinical isolate 112 after 18 hrs by NCCLS agar dilution method; conditions: clinical isolate 112, 18 h
Procedure, shortened: (§2)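 NCCLS agar dilution on Mueller-Hinton agar with 5% sheep blood added to support growth. Drug dilutions 0.12–64 µg/ml. Test agents in 80% DMSO in water, linezolid in 40% water in ethanol. Final inoculum 10^7 CFU/ml, 18 h at 35 °C. MIC read as the lowest concentration with no visible growth.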

[3] = test system: Staphylococcus; test: Antibacterial activity against methicillin-susceptible coagulase-negative Staphylococcus after 18 hrs by NCCLS agar dilution method; procedure, shortened: as §1
[4] = test system: Moraxella catarrhalis; test: Antibacterial activity against Moraxella catarrhalis clinical isolate 2824 after 18 hrs by NCCLS agar dilution method; conditions: clinical isolate 2824, 18 h; procedure, shortened: as §2
[5] = test system: Staphylococcus aureus; test: Antibacterial activity against methicillin-resistant Staphylococcus aureus after 18 hrs by NCCLS agar dilution method; procedure, shortened: as §1
[6] = test system: Moraxella catarrhalis; test: Antibacterial activity against Moraxella catarrhalis ATCC 8176 after 18 hrs by NCCLS agar dilution method; conditions: ATCC 8176, 18 h; procedure, shortened: as §2
[7] = test system: Streptococcus pneumoniae; test: Antibacterial activity against penicillin-resistant Streptococcus pneumoniae after 18 hrs by NCCLS agar dilution method
Procedure, shortened: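 Agar dilution was run on Mueller-Hinton agar supplemented with 5% sheep blood, with drug dilutions from 0.12 to 64 µg/ml. Test compounds were dissolved in 80% DMSO in water. Final inoculum was 10^7 CFU/ml, incubated at 35 °C for 18 h. MIC was the lowest concentration preventing visible growth.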

[8] = test system: Enterococcus; test: Antibacterial activity against vancomycin-susceptible Enterococcus after 18 hrs by NCCLS agar dilution method; procedure, shortened: as §1
[9] = test system: Staphylococcus aureus; test: Antibacterial activity against methicillin-susceptible Staphylococcus aureus after 18 hrs by NCCLS agar dilution method; procedure, shortened: as §1
[10] = test system: Escherichia coli; test: Antibacterial activity against Escherichia coli ATCC 25922 after 18 hrs by NCCLS agar dilution method; conditions: ATCC 25922, 18 h
Procedure, shortened: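 Agar dilution per NCCLS on Mueller-Hinton agar, drug dilutions 0.12–64 µg/ml. Linezolid dissolved in 40% water in ethanol, vancomycin in water, test agents in 80% DMSO in water. Inoculum 10^7 CFU/ml (final), incubated 35 °C for 18 h. MIC is the lowest concentration preventing visible growth.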

[11] = test system: Moraxella catarrhalis; test: Antibacterial activity against Moraxella catarrhalis clinical isolate 36 after 18 hrs by NCCLS agar dilution method; conditions: clinical isolate 36, 18 h; procedure, shortened: as §2
[12] = test system: Moraxella catarrhalis; test: Antibacterial activity against Moraxella catarrhalis clinical isolate 138 after 18 hrs by NCCLS agar dilution method; conditions: clinical isolate 138, 18 h; procedure, shortened: as §2
[13] = test system: Moraxella catarrhalis; test: Antibacterial activity against Moraxella catarrhalis clinical isolate 1 after 18 hrs by NCCLS agar dilution method; conditions: clinical isolate 1, 18 h; procedure, shortened: as §2
[14] = test system: Moraxella catarrhalis; test: Antibacterial activity against Moraxella catarrhalis clinical isolate 3447 after 18 hrs by NCCLS agar dilution method; conditions: clinical isolate 3447, 18 h; procedure, shortened: as §2
[15] = test system: Moraxella catarrhalis; test: Antibacterial activity against Moraxella catarrhalis clinical isolate 125 after 18 hrs by NCCLS agar dilution method; conditions: clinical isolate 125, 18 h; procedure, shortened: as §2
[16] = test system: Haemophilus influenzae; test: Antibacterial activity against Haemophilus influenzae ATCC 49247 after 18 hrs by NCCLS agar dilution method; conditions: ATCC 49247, 18 h; procedure, shortened: as §2
[17] = test system: Staphylococcus aureus; test: Antibacterial activity against Staphylococcus aureus ATCC 25923 after 18 hrs by […] in presence of human plasma; conditions: ATCC 25923, Plasma
Procedure, shortened: (§3)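 To gauge plasma protein binding and/or plasma instability, MIC was determined in Mueller-Hinton broth containing 50% human plasma. Linezolid served as a reference agent. Ratio compares this MIC with the MIC obtained without plasma.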

[18] = test system: Staphylococcus aureus; test: Antibacterial activity against Staphylococcus aureus ATCC 25923 after 18 hrs by NCCLS agar dilution method; conditions: ATCC 25923, 18 h
Procedure, shortened: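 Plain Mueller-Hinton agar, agar dilution per NCCLS, concentrations 0.12–64 µg/ml. Test agents in 80% DMSO in water, linezolid in 40% water in ethanol, vancomycin in water. Final inoculum 10^7 CFU/ml, 35 °C for 18 h. MIC = lowest concentration inhibiting visible growth.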

[19] = test system: Staphylococcus; test: Antibacterial activity against methicillin-resistant coagulase-negative Staphylococcus after 18 hrs by NCCLS agar dilution method; procedure, shortened: as §1
[20] = test system: Moraxella catarrhalis; test: Antibacterial activity against Moraxella catarrhalis clinical isolate 255 after 18 hrs by NCCLS agar dilution method; conditions: clinical isolate 255, 18 h; procedure, shortened: as §2
[21] = test system: Staphylococcus aureus; test: Ratio of MIC for Staphylococcus aureus ATCC 25923 to MIC for Staphylococcus aureus ATCC 25923 in presence of human plasma; procedure, shortened: as §3
[22] = test system: Moraxella catarrhalis; test: Ratio of linezolid MIC to compound MIC for Moraxella catarrhalis ATCC 8176

SMILES | MIC [1] [µg/mL] | MIC [2] [µg/mL] | MIC [3] [µg/mL] | MIC [4] [µg/mL] | MIC [5] [µg/mL] | MIC [6] [µg/mL] | MIC [7] [µg/mL] | MIC [8] [µg/mL] | MIC [9] [µg/mL] | MIC [10] [µg/mL] | MIC [11] [µg/mL] | MIC [12] [µg/mL] | MIC [13] [µg/mL] | MIC [14] [µg/mL] | MIC [15] [µg/mL] | MIC [16] [µg/mL] | MIC [17] [µg/mL] | MIC [18] [µg/mL] | MIC [19] [µg/mL] | MIC [20] [µg/mL] | other results
Cc1cn(C[C@H]2CN(c3ccc(N4CCN(C(=O)CNC(=O)c5ccccc5)CC4)c(F)c3)C(=O)O2)nn1 | 0.5 (≈ 0.959 µM) | 4 (≈ 7.67 µM) | 0.5 (≈ 0.959 µM) | 4 (≈ 7.67 µM) | 0.5 (≈ 0.959 µM) | 8 (≈ 15.3 µM) | 2 (≈ 3.83 µM) | 0.5 (≈ 0.959 µM) | 0.5 (≈ 0.959 µM) | > 64 | 4 (≈ 7.67 µM) | 4 (≈ 7.67 µM) | 4 (≈ 7.67 µM) | 4 (≈ 7.67 µM) | 4 (≈ 7.67 µM) | 32 (≈ 61.4 µM) | 16 | 1 (≈ 1.92 µM) | 0.5 (≈ 0.959 µM) | 4 (≈ 7.67 µM) | 
O=C(NCC(=O)N1CCN(c2ccc(N3C[C@H](Cn4ccnn4)OC3=O)cc2F)CC1)c1cc([N+](=O)[O-])cc([N+](=O)[O-])c1 | 1 (≈ 1.67 µM) | 0.25 (≈ 0.418 µM) | 0.5 (≈ 0.837 µM) | 0.25 (≈ 0.418 µM) | 0.5 (≈ 0.837 µM) | 0.5 (≈ 0.837 µM) | 0.25 (≈ 0.418 µM) | 0.5 (≈ 0.837 µM) | 0.5 (≈ 0.837 µM) | > 64 | 0.25 (≈ 0.418 µM) | 0.25 (≈ 0.418 µM) | 0.25 (≈ 0.418 µM) | 0.25 (≈ 0.418 µM) | 0.25 (≈ 0.418 µM) | 16 (≈ 26.8 µM) | 16 | 1 (≈ 1.67 µM) | 0.5 (≈ 0.837 µM) | 0.25 (≈ 0.418 µM) | Ratio [21]: 16; Ratio [22]: 16
Cc1cn(C[C@H]2CN(c3ccc(N4CCN(C(=O)CNC(=O)c5cc([N+](=O)[O-])cc([N+](=O)[O-])c5)CC4)c(F)c3)C(=O)O2)nn1 | 2 (≈ 3.27 µM) | 0.5 (≈ 0.818 µM) | 1 (≈ 1.64 µM) | 1 (≈ 1.64 µM) | 1 (≈ 1.64 µM) | 1 (≈ 1.64 µM) | 0.25 (≈ 0.409 µM) | 1 (≈ 1.64 µM) | 1 (≈ 1.64 µM) | > 64 | 1 (≈ 1.64 µM) | 1 (≈ 1.64 µM) | 1 (≈ 1.64 µM) | 0.5 (≈ 0.818 µM) | 0.5 (≈ 0.818 µM) | > 16 | 8 | 2 (≈ 3.27 µM) | 1 (≈ 1.64 µM) | 0.5 (≈ 0.818 µM) | Ratio [21]: 4; Ratio [22]: 8
O=C(NCC(=O)N1CCN(c2ccc(N3C[C@H](Cn4ccnn4)OC3=O)cc2F)CC1)c1cccnc1 | 2 (≈ 3.93 µM) | 8 (≈ 15.7 µM) | 1 (≈ 1.97 µM) | 8 (≈ 15.7 µM) | 1 (≈ 1.97 µM) | 8 (≈ 15.7 µM) | 0.25 (≈ 0.492 µM) | 2 (≈ 3.93 µM) | 1 (≈ 1.97 µM) | > 64 | 8 (≈ 15.7 µM) | 8 (≈ 15.7 µM) | 8 (≈ 15.7 µM) | 8 (≈ 15.7 µM) | 8 (≈ 15.7 µM) | 8 (≈ 15.7 µM) | 8 | 2 (≈ 3.93 µM) | 1 (≈ 1.97 µM) | 8 (≈ 15.7 µM) | 
